Experimental data reported in ChEMBL document CHEMBL4513216, “Probing the Open Global Health Chemical Diversity Library for Multistage-Active Starting Points for Next-Generation Antimalarials” (ACS Infect Dis, 2020).

Test: Toxicity liver stage against HepG2, at 10uM
Assay type: cell-based
Parameters: test concentration 10 uM, cell line HepG2-A16-CD81EGFP
Conditions: human, HepG2-A16-CD81EGFP cells; read-out: INHIBITION
In short: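 Uninfected HepG2-A16-CD81EGFP cells, 3 × 10^3 per well, 1536-well, plated on prespotted compound at 10 μM final, parasite-free screening media added to match infected plates; puromycin 10 μM positive, DMSO 0.5% negative; run in parallel with 48 h PbLuc assay at 37 °C, 5% CO2; viability by CellTiter-Glo luminescence, normalized to controls.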

| Compound | cytotoxicity at 10 µM [%] |
| --- | --- |
| COC(=O)CCCC(=O)N1CCC(CO)(CCc2ccccc2)CC1 | 1.34 |
| Nc1nnc(SCc2cc(=O)n3c4c(sc3n2)CCCC4)s1 | 7.83 |
| O=S1(=O)N(c2ccccc2)C[C@H](O)[C@]12CCNC2 | 0.827 |
| CC(C)CNC(=O)CNc1c(NCc2ccncc2)c(=O)c1=O | -4.44 |
| O=C(Cn1ccc2ccccc21)Nc1cc(N2CCOCC2)ncn1 | -14 |
| O=C(Cc1c(F)cccc1Cl)Nc1cc(N2CCOCC2)ncn1 | 3.36 |
| CC(=O)N1CCC2(CC1)CN(C(=O)C1CC1)c1ccc(F)cc12 | 2.05 |
| CN1CCC2(CCN(C(=O)c3ccccc3)CC2)C1 | -2.36 |
| NC(=O)C1CCN(C(=O)Cn2ccc3cc(Br)ccc32)CC1 | 11.1 |
| CN1CCc2nc3c(c(N)c2C1)CCCN3C | 11.3 |
| Cc1cc(C)n(CCC(=O)N2CCCC(c3nc(C(C)C)no3)C2)n1 (stereo unspecified) | 8.27 |
| Cc1ccc2cnn(CCC(=O)Nc3nc(C)c(C)s3)c2c1 | 2.57 |
| Cc1nc(C(Cc2ccsc2)NC(=O)CN2CCOCC2)sc1C (stereo unspecified) | 2.7 |
| Cc1cc(O)nc(C2CCN(C(=O)CO)CC2)n1 | 0.01 |
| CS(=O)(=O)c1cc(Cl)cnc1C1CCCN(C(=O)C2CCOCC2)C1 (stereo unspecified) | 4.34 |
| CC(C)c1nccn1CCC(=O)N1CCCCC1c1ccn[nH]1 (stereo unspecified) | 6.16 |
| O=C(CN1CCCCCC1)N1CCc2nnc(C3CCCNC3)n2CC1 (stereo unspecified) | -5.56 |
| Cn1nccc1C(=O)N1CCC(c2nnsc2S(C)(=O)=O)CC1 | -4.22 |
| Cc1nc(C2CCN(C(C)C)CC2)sc1Br | -3.02 |
| O=C(Cc1ccc(O)cc1)N1CCCC(O)(CN2CCOCC2)CC1 (stereo unspecified) | -1.45 |
| Cc1noc(C)c1-c1ccc(C2CCCN2CCC(N)=O)nc1 (stereo unspecified) | 1.94 |
| Cc1cccc(CC2CCCN(C(=O)C3CCOCC3)C2)n1 (stereo unspecified) | 2.16 |
| Cc1cc(-c2ccccc2C(=O)O)nc(C2CCCN(C)C2)n1 (stereo unspecified) | -5.03 |

| Compound | cytotoxicity at 10 µM [%] |
| --- | --- |
| CCc1cc(O)nc(C2CCCN2C(=O)COC)n1 (stereo unspecified) | -11.5 |
| COCCC(=O)N1CCCC1c1csc(Nc2ccccn2)n1 (stereo unspecified) | -13.2 |
| NC(=O)CN1CCC(c2cc(C(F)(F)F)n3ccnc3n2)CC1 | -2.28 |
| Cc1noc(C)c1-c1cccc(CC2CCN(C(=O)CCC(=O)O)C2)n1 (stereo unspecified) | -8.44 |
| Cc1ccc2nc(C3CCCN(Cc4ccccc4)C3)nc(O)c2c1 (stereo unspecified) | 6.67 |
| COc1ccccc1-c1nc(C(=O)N(C)C)n2ccncc12 | 12.6 |
| Cc1cc(NC(=O)N2CCC[C@@H]2CO)nn1-c1ccccc1Cl | -1.29 |
| CC(C)c1noc(CCC(=O)N(CC2CCOC2)C2CC2)n1 (stereo unspecified) | 8.01 |
| CCN(CC(=O)N(C)C)C(=O)c1ccc(-c2nc(C)cs2)cc1 | 6.98 |
| COc1ccc(OC)c(CNC2CCCN(c3cccnn3)C2)c1 (stereo unspecified) | -4.67 |
| CC(Nc1nc2c(cnn2C)c(=O)[nH]1)c1ccccn1 (stereo unspecified) | 13.3 |
| CS(=O)(=O)N1CCC(C(=O)N2CCOc3ccccc32)CC1 | -0.595 |
| CC(C)(C)OC(=O)NCCC(=O)N(CCC#N)Cc1ccco1 | 3.12 |
| CCc1noc(CN(C)Cc2cc(Br)ccc2OC)n1 | 3.91 |
| CC(Oc1cc(Cl)cc(Cl)c1)C(=O)NCCC(=O)N(C)C (stereo unspecified) | -6.51 |
| CC(C)(C)Oc1ccc(CN)c(C(F)(F)F)c1 | 9.5 |
| Cc1nccn1CCCC(=O)Nc1nc(C(C)C)nn1C | -1.37 |
| O=C(COC1CCCC1)NCCc1nc(-c2ccccn2)cs1 | 6.94 |
| CCOC(=O)CNC(=O)c1scnc1C | 5.35 |
| COCCN(CCC#N)S(=O)(=O)c1ccc(F)cc1Cl | 2.13 |
| CCN(CC)C(=O)CNC(=O)c1cnc(-c2ccccc2)nc1 | 12.7 |
| Cc1cccc(C(=O)NC2CCN(c3cnn(C)c3)C2=O)c1C (stereo unspecified) | -1.2 |
| CC(CNC(=O)c1cc(Cl)ccc1I)N1CCCC1 (stereo unspecified) | -5.28 |

| Compound | cytotoxicity at 10 µM [%] |
| --- | --- |
| Cc1nc(CN2CCN(C(=O)CCc3nc(C(C)(C)C)no3)CC2)cs1 | 3.64 |
| Cc1ccc(CN(C)C(=O)Cn2nc(-c3ccc(F)cc3)oc2=O)cc1 | -20.6 |
| Cc1ccc(OCCCC(=O)NC(C)c2ccc(S(N)(=O)=O)cc2)cc1 (stereo unspecified) | -2.69 |
| O=C(c1ccccc1)C1CCN(Cc2cc3c(cc2O)CCC3)CC1 | 24.2 |
| O=C(NC1CC1)NC(c1cc(F)ccc1F)C1CC1 (stereo unspecified) | -12.8 |
| CCn1c(CN(C)C(=O)c2ccc(OC)nc2)nc2ccccc21 | -6.23 |
| O=C(c1cc(Cl)c2c(c1)OCCCO2)N(CC1CCOC1)C1CC1 (stereo unspecified) | -4.09 |
| N#Cc1nccnc1N1CCC(CSc2ccccc2)C1 (stereo unspecified) | 0.957 |
| CC(CC#N)N(C)Cc1ccccc1F (stereo unspecified) | 10.4 |
| CCCOc1ccc(CNCCn2cccn2)cc1 | 9.66 |
| CCC1CN(CC(=O)NCC(C)C)CCO1 (stereo unspecified) | 14.4 |
| COc1ccc(C(=O)NCCCNc2ncccn2)c(OC)c1 | -7.4 |
| CCCc1nnc(NCc2ccc(OC)c(C#N)c2)o1 | -0.808 |
| CCOC(C(=O)N1CCn2c(C)nnc2C1)c1ccccc1 (stereo unspecified) | 4.93 |
| CC(Cn1cccn1)NCCS(=O)(=O)c1ccc(Cl)cc1 (stereo unspecified) | -6.19 |
| C1CCC(NCC2(N3CCOCC3)CCSC2)C1 (stereo unspecified) | -10.8 |
| CN1CCN(S(=O)(=O)c2cccc(F)c2)c2cnccc21 | -2.95 |
| COc1ccc2c(ccn2CC(=O)N2CCCC2c2cnn(C)c2)c1 (stereo unspecified) | 3.74 |
| Cc1cc(F)c(S(=O)(=O)Nc2ccn(CCCC#N)n2)cc1F | 19.3 |
| Cc1ncc(CNCC2CCC(C(N)=O)CC2)n1-c1ccccc1 (stereo unspecified) | -12.9 |
| O=C(Cc1cccs1)N1Cc2nc(CN3CCCC3)oc2C1 | -2.87 |
| Cc1cc(CN2CCC(c3cc(Cc4ccccc4)n[nH]3)CC2)[nH]n1 | 7.54 |
| COCCN1C[C@H](NC(=O)CCC(F)(F)F)[C@@H](C(C)C)C1 | 5.25 |

| Compound | cytotoxicity at 10 µM [%] |
| --- | --- |
| CNc1ncc(CN(C)C(=O)c2ccc(C3CCCO3)s2)cn1 (stereo unspecified) | 10.2 |
| Cc1cc(C)c2c(N3CCCN(C(=O)C4CCC4)CC3)ncnc2n1 | -10.7 |
| CC(=O)c1ccc(N2CCC3(CCC(=O)N(CCCO)C3)CC2)nc1 | 4.81 |
| Cc1nnsc1CN(C)C(=O)CCn1cnc2ccccc21 | 14.7 |
| CC(C)[C@@H]1CN(c2ccc(F)cn2)C[C@H]1NS(C)(=O)=O | 3.69 |
| O=C(O)C1(Cc2ccc(F)cc2F)CCCN(Cc2ccccn2)C1 (stereo unspecified) | 7.65 |
| CC(=O)N[C@@H]1CN(C2CCN(c3cccc(Cl)c3)CC2)C[C@H]1C(C)C | 1.6 |
| COc1ccccc1-n1nc(-c2ccco2)n(CC(N)=O)c1=O | 0.5 |
| CC(C)n1cnnc1Cn1c(=O)cnc2ccccc21 | -4.04 |
| CC(C)c1cncnc1N1CC[C@H](N2CCOCC2)[C@H](CCCO)C1 | 5.86 |
| COc1ccc(-c2cc(CN)ccc2F)c(OC)c1OC | 1.91 |
| CN(C)[C@H]1CCCCN(C(=O)c2cccc(N3CCS(=O)(=O)CC3)c2)C1 | 2.45 |
| CC(C)c1cc(CN2CCNCC2)no1 | -10.9 |
| CCOCC(=O)N1C[C@@H](O)[C@H](N(C)Cc2ccc(OC)cc2)C1 | 0.307 |
| O=c1oc(-c2ccc(F)cc2)nn1CN1CCN(CC2CC2)CC1 | 1.44 |
| O=C(NCc1ccccc1Cn1cncn1)C1CCCCC1 | -2.06 |
| CNS(=O)(=O)c1ccc(C(=O)N2CCCCC2c2ccc(C)cc2)o1 (stereo unspecified) | -9.8 |
| CN(C)C(=O)CCCS(=O)(=O)Cc1cc(Cl)c2c(c1)OCO2 | -4.52 |
| Cc1cnn(CC2CN(CC(=O)Nc3nncs3)CCO2)c1 (stereo unspecified) | -10 |
| CC(C)(CNC(=O)CCCOc1cccc(F)c1)C(N)=O | -6.54 |
| COc1ccc(COCC(=O)N2CCN(CC(C)(C)O)CC2)cc1 | -4.92 |
| CCNC(=O)CN1CCN(Cc2nc3c(F)cccc3n2CC)CC1 | -11.5 |
| Cn1cc(C(=O)CC2CCCN2C(=O)c2cccc3ncccc23)cn1 (stereo unspecified) | 6.19 |

| Compound | cytotoxicity at 10 µM [%] |
| --- | --- |
| CCc1ccccc1C(=O)N1CCCC1CC(=O)c1cnn(C)c1 (stereo unspecified) | -1.22 |
| Cc1nc(C)n(C2CCCN(C(=O)CCCNc3ncccn3)C2)n1 (stereo unspecified) | -4.26 |
| Cn1cnnc1C1CCN(C(=O)Cc2ccc3c(c2)OCCO3)CC1 | -10.4 |
| COc1cc(CNCc2c(C)nn(C)c2N(C)C)ccc1C | -9.16 |
| CCc1sc(-c2nnc(CNCCn3cc(C)cn3)o2)cc1C | -8.75 |
| Fc1cccc(F)c1Cn1c(C2CCCNC2)cc2cccnc21 (stereo unspecified) | 2 |
| O=C1CCC2(CCC(NCc3ccc4c(c3)OCO4)CC2)N1 (stereo unspecified) | 1.97 |
| CS(=O)(=O)N1C[C@H](C(=O)Nc2cccnc2)C[C@H]2OCC[C@H]21 | 11.3 |
| Cc1ccc(CN2CCCC3(COCCN(Cc4c[nH]nn4)C3)C2)o1 (stereo unspecified) | -5.47 |
| CCOCC1CN(Cc2ccc(OC)cc2)Cc2nn(C)cc21 (stereo unspecified) | 3.65 |
| c1ccc(CN2Cc3[nH]nc(COCC4CC4)c3C2)nc1 | -1.83 |
| CS(=O)(=O)N[C@@H]1CCN(Cc2nccs2)[C@H]1Cc1ccncc1 | -2.48 |
| CCc1ccc(CN2CC[C@H]3[C@H]2CC(=O)N3Cc2cccc(C)n2)o1 | -2.19 |
| Cc1ccc(C(=O)N2C[C@@H]3CCCO[C@@H]3[C@H](N3CCCC3)C2)cn1 | -3.8 |
| c1cncc(CN2CCc3ncnc(C4CCOC4)c3CC2)c1 (stereo unspecified) | 5.02 |
| Cc1noc(CN2C[C@@H]3CC[C@H]2CN(C2Cc4ccccc4C2)C3)n1 | 3.3 |
| O=C(NC[C@H]1CCCO1)c1ccc(S(=O)(=O)N2C[C@H]3C[C@@H]2CN3)cc1 | 2.5 |
| COc1ccc(-n2cc3nc(N4CCCC4)[nH]cc-3c2=O)cc1Cl | 11.6 |
| CN(C)S(=O)(=O)N1C[C@H]2CC[C@@H](C1)N(C/C=C/c1ccc(F)cc1)C2 | -1.23 |
